Data from ChEMBL document CHEMBL4513216, “Probing the Open Global Health Chemical Diversity Library for Multistage-Active Starting Points for Next-Generation Antimalarials” (ACS Infect Dis, 2020).

assay: Toxicity liver stage against HepG2, at 10uM; format: cell-based; parameters: test concentration 10 uM, cell line HepG2-A16-CD81EGFP; conditions: human, HepG2-A16-CD81EGFP cells; read-out: INHIBITION
Outline: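 Uninfected HepG2-A16-CD81EGFP cells, 3 × 10^3 per well, 1536-well, plated on prespotted compound at 10 μM final, parasite-free screening media added to match infected plates; puromycin 10 μM positive, DMSO 0.5% negative; run in parallel with 48 h PbLuc assay at 37 °C, 5% CO2; viability by CellTiter-Glo luminescence, normalized to controls.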

Row | SMILES | cytotoxicity at 10 µM [%]
1 | O=C(NC1(c2nccs2)CCCC1)c1[nH]nc(C2CC2)c1Cl | -24.6
2 | COCCCN1CCC(NC2CSCCc3ccccc32)CC1 (configuration not stated) | -3.32
3 | CCc1cc(O)n2nc(C3CCCN3C(=O)c3ccccn3)cc2n1 (configuration not stated) | -0.805
4 | Cc1cc(NCC(=O)N(C)C)c(C(N)=O)cc1F | -2.64
5 | CC(C)(C)NCc1nn(Cc2ccccc2)nc1-c1ccccc1 | 11.9
6 | Cc1csc(N2CCN(C(=O)CCC(=O)c3ccc(C)s3)CC2)n1 | -3.09
7 | CCN1C(=O)CCC12CCC(NC(=O)NCc1cccnc1)CC2 (configuration not stated) | -104
8 | COc1ccc(NC(=O)Cn2nc(C)c(C)cc2=O)cc1Cl | -6.47
9 | O=C(O)c1cnc2c(cnn2C2CCCC2)c1 | -8.23
10 | c1cc(CCNc2ncnc3c2CCN(Cc2ccoc2)CC3)ccn1 | 9.08
11 | O=C(N[C@@H]1CN(Cc2ccc3c(c2)OCO3)[C@@H]2CCCO[C@@H]21)C1CC1 | 2.06
12 | CC1=N[C@@]2(CC[C@@H]3CN(S(=O)(=O)C4CC4)C[C@@H]32)C(=O)N1CC(C)C | -76.8
13 | COc1ncc(NC(=O)c2ccco2)c(OC)n1 | -3.74
14 | c1ccc(CCN2CCCC2c2ccnc(Nc3ncccn3)n2)cc1 (configuration not stated) | 2.14
15 | N#CCc1ccc(OCC(=O)N2CCCC(n3cccn3)C2)cc1 (configuration not stated) | -4
16 | CCn1nc2c(cc1=O)CN(Cc1coc(-c3ccccc3)n1)CC2 | -10.9
17 | O=C(c1cscn1)N1CCCC12CCCN(S(=O)(=O)c1ccccc1)C2 (configuration not stated) | 4.35
18 | Cc1cnn(CC(=O)N2CCC(Nc3ccc(C)nn3)CC2)c1 | -21.2
19 | Cc1oncc1C(=O)N1CCC2(CCN(Cc3cccnc3)C2=O)C1 (configuration not stated) | -144
20 | CC(=O)N1CCCCC1c1cc(CO)[nH]n1 (configuration not stated) | -0.671
21 | Nc1ncccc1C(=O)NCc1cccc(Cl)c1 | 20.5
22 | O=C(COCC(=O)N1CCCCCC1)NCc1cccc(Br)c1 | 1.47
23 | Cc1nnc(CN(C)C2CCN(Cc3nc4ccccc4n3C)C2)o1 (configuration not stated) | -10.1

Row | SMILES | cytotoxicity at 10 µM [%]
24 | Cn1c(Cn2ccnc2)nnc1C1CCN(C(=O)C2(C)CC2)CC1 | -9.7
25 | CCc1cnc(CN(C(C)=O)C2CCN(CC3(O)CCCCC3)C2)o1 (configuration not stated) | 0.195
26 | COc1ccc(OC)c(C2SCC(=O)Nc3n[nH]cc32)c1 (configuration not stated) | 12.8
27 | COCCN1CCN(Cc2cccc(C(=O)N(C)C)c2)CC1 | -6.79
28 | Cc1ccc(C(=O)Nc2c(C(=O)N(C)C)nn(C)c2C)cc1 | 5.59
29 | COCC1CN(CC2CC2)Cc2nn(C)cc21 (configuration not stated) | 0.281
30 | CC(C)Nc1nc(O)cc(C(C)n2ncc3ccccc3c2=O)n1 (configuration not stated) | 2.81
31 | Cc1nc(CN2CCCC(CCc3cccc(C(F)(F)F)c3)C2)co1 (configuration not stated) | -0.0825
32 | CN(C)c1nccc(CNC(=O)NC(C)(C)C)n1 | -7.36
33 | Cc1noc(C)c1CN1CCN(CC2CC2)c2ncccc2C1 | 5.56
34 | Cc1cnn(CC(C)NCCc2cccs2)c1 (configuration not stated) | -1.52
35 | C[C@@H]1CN(S(=O)(=O)c2ccc(F)cc2F)C[C@]1(C)O | -3.36
36 | COc1ccccc1CN1CCCC(n2cccn2)C1 (configuration not stated) | 2
37 | COc1ccc(-n2nc(C(C)C)nc2COC(C)C)cc1 | 1.56
38 | Cn1ccnc1C1CCCN(C(=O)c2ccc3nccnc3c2)C1 (configuration not stated) | 19.7
39 | COc1c(C)cnc(CNC(=O)c2cnc3onc(C)c3c2)c1C | 26.3
40 | Cc1nc(NCC2CC2)nc2c1COCC21CCNC1 (configuration not stated) | -72.8
41 | CC(C)SCCn1ccc2[nH]c(=O)c(C#N)cc2c1=O | 3.18
42 | CC(C)(CN1CCC(Cc2ccc(CO)cc2)C1)N1CCOCC1 (configuration not stated) | -2.71
43 | CCc1cnc(N2Cc3cnc(C(C)(C)C)nc3C2)nc1 | 3.51
44 | COc1ccccc1N1CCN(C(=O)CCn2ccc(C)n2)CC1(C)C | -8.64
45 | COCc1nc(C(=O)N2CCCCC2Cn2cc(C)cn2)cs1 (configuration not stated) | 3.18
46 | CCOc1ccc(-n2nnc(C(=O)O)c2-c2ccccn2)cc1 | -9.31

Row | SMILES | cytotoxicity at 10 µM [%]
47 | Fc1cccc(Cc2cncc(C3CCCN3C3CCOCC3)n2)c1 (configuration not stated) | -0.685
48 | CCN1C(=O)C2(CCOCC2)c2cc(NC(=O)c3csnn3)ccc21 | 0.223
49 | O=C(c1ccsc1)N1C[C@@H]2C[C@@H](c3nnc(C4CC4)o3)O[C@@H]2C1 | -6.15
50 | CC(C)n1cnnc1CN(C)CC1CCOC1 (configuration not stated) | 11.3
51 | CC(C)OC(=O)N1C[C@@H]2CC[C@H]1CN(C(=O)c1ccccc1)C2 | 0.608
52 | CN(C)CC(NC(=O)c1ccn(C)c(=O)c1)c1ccccc1 (configuration not stated) | -5.85
53 | CCN(CC)c1ccc(CNC(=O)N2CCC(C#N)CC2)cc1 | -11.4
54 | O=S(=O)(NCC(O)c1ccoc1)c1ccc(Cl)s1 (configuration not stated) | -9.34
55 | CCC(CC)NC(=O)c1cccnc1N1CCCC1c1ccccn1 (configuration not stated) | 10.3
56 | c1ccc2c(c1)CN(c1ncnc3c1CCNC3)CCO2 | 3.13
57 | CS(=O)(=O)N1C[C@@H]2CCN(C(=O)c3ccco3)[C@@H]2C1 | 10
58 | CC(C)CN(C(=O)Nc1cccnc1)C1CC1 | -11.3
59 | CC(=O)N1CCC(N[C@@H]2CC[C@@H]2NS(=O)(=O)c2cccnc2)CC1 | 2.98
60 | c1ccc2c(c1)CCN(c1ncnc3sc4c(c13)CCNC4)C2 | 5.66
61 | CC(=O)N1CCN(C(=O)NCCCN(C)S(C)(=O)=O)CC1 | -7.33
62 | COCCN1CCC2(CC1)CN(CCn1cccn1)C(=O)CO2 | 7.22
63 | COc1nc2ccn(CCc3scnc3C)c(=O)c2cc1C#N | 12.8
64 | CC(C)CN1C[C@@H]2CN(c3cnccn3)C[C@@H]2C1=O | -91.6
65 | CC(=O)NC[C@]1(O)CCN(C(=O)c2ccc(C)c(F)c2)C[C@H]1O | -2.78
66 | OCCNc1cc(N2CCN(Cc3ccccc3)C(CCO)C2)ncn1 (configuration not stated) | 6.45
67 | CN(C)c1cc(C(=O)N2CCCC2c2cnn(C)c2)ccn1 (configuration not stated) | -1.39
68 | Cc1cccc(CN2C(=O)CCC23CCN(Cc2nccn2C)CC3)n1 | 5.47
69 | CCNc1nc(-c2cccnc2)c(-c2ccnc(NCCO)n2)s1 | -13.7

Row | SMILES | cytotoxicity at 10 µM [%]
70 | Cc1cccc(-c2noc([C@@H]3C[C@@H](O)CN3CC3CCCCC3)n2)c1 | 6.41
71 | CC(=O)c1c(F)cccc1N1CCC(C(N)=O)CC1 | 6.75
72 | Cc1noc(C)c1CCCNc1cnccn1 | 10.2
73 | CCc1nc(Cn2nc(C3CCNCC3)n(-c3ccccc3)c2=O)cs1 | -1.22
74 | COc1nccnc1N1CCC2(CC1)[C@H](O)C[C@@H]2OCCN(C)C | 4.56
75 | NC(=O)COc1ccc(C(=O)NCCc2ccco2)cc1 | 10.1
76 | COc1cc(C)c(C(C)NC(=O)Nc2nnc(C)s2)cc1OC (configuration not stated) | 1.03
77 | Cc1cc(=O)n(CCNS(=O)(=O)c2ccccc2)cn1 | 3.33
78 | Cc1cc2n(n1)CC(CNC1CCN(Cc3ccccc3C)CC1)CN2 (configuration not stated) | 3.69
79 | COc1ccsc1C(=O)Nc1cc(Cl)c(=O)n(C)c1 | 2.05
80 | CCn1ccnc1CNc1nccc(-c2cn(C)nc2C)n1 | -4.6
81 | Cc1ccc(CNC(=O)N(Cc2ccccc2F)C2CC2)cn1 | 0.0194
82 | CC(=O)NCC1(COc2cnccn2)C[C@@H](O)[C@@H](O)C1 (some centres not stated) | 1.47
83 | O=S(=O)(CCCNC1CCc2ncnn2C1)c1ccccc1 (configuration not stated) | 2.53
84 | Cc1nc(CN2CCC(c3nc4cc(Cl)ccc4o3)CC2)oc1C | -8.56
85 | O=C(O)CNc1cc(-c2cc(C3CC3)ncn2)c2cc[nH]c2n1 | 7.69
86 | OCc1nnn2c1CN(Cc1cccnc1)CCC2 | 10.1
87 | COCCC(=O)N1CCCC1c1cccc(C)c1C (configuration not stated) | 5.79
88 | Cn1cc(CNC2CCCOc3c2ccc2ccccc32)cn1 (configuration not stated) | 5.7
89 | O=C(CNC(=O)Nc1cccc(Cl)c1SC(F)F)NC1CC1 | 0.797
90 | CC(C)CN(Cc1ccc(C(F)(F)F)nc1)Cc1cnn(C)c1 | 1.42
91 | O=C1COC2(COCCN(Cc3cccnc3)C2)CN1c1ccccc1 (configuration not stated) | 9.72
92 | CCC(C)N(CC)C(=O)c1ccc2[nH]nnc2c1 (configuration not stated) | 10.5

Row | SMILES | cytotoxicity at 10 µM [%]
93 | O=C1CCC(CCC(=O)N2CCCC2c2nccs2)=NN1 (configuration not stated) | 4.06
94 | NC(=O)CN1CCCC(Cc2ccc(N3CCOCC3)nn2)C1 (configuration not stated) | 8.21
95 | CN1CCN(C(CNC(=O)CCn2cccn2)c2cccs2)CC1 (configuration not stated) | 24.4
96 | CCC1(CO)CCCN(C(=O)c2cc(COc3ccccc3F)[nH]n2)C1 (configuration not stated) | 20.8
97 | CC(C)N(Cc1cccc(Cl)c1)Cc1nc2c(cnn2C)c(=O)[nH]1 | 1.97
98 | COc1ccc(-c2cc(C(=O)NCCC(C)C)n(C)n2)cc1 | 0
99 | O=C(NCc1cccnc1)C1CN(c2cnc3ccccc3n2)CCN1 (configuration not stated) | -48.9
100 | Cc1ccccc1C(=O)NCC(O)c1ccc(F)c(F)c1 (configuration not stated) | -10.1
101 | CSCC[C@H]1CN2CCC[C@H]2CN1Cc1cn(C)nc1C | -9.85
102 | CCOCC1CN(S(C)(=O)=O)Cc2cnn(C)c21 (configuration not stated) | -15.4
103 | NC(=O)c1cc(C2CCCN(CCCOc3ccccc3)C2)n[nH]1 (configuration not stated) | -12.1
104 | N#Cc1cccc(CN2C[C@H](NC(=O)C3CC3)[C@H]3OCCC[C@H]32)c1 | -0.155
105 | COc1cc(Cl)ccc1C(=O)N1CCCC(n2nc(C)nc2C)C1 (configuration not stated) | -5.8
106 | O=C(CNC(=O)C1CC1)NCc1ccc(Cl)s1 | -3.12
107 | CN(C(=O)C1CCOCC1)[C@@H]1CCC[C@@H](N2CCCC2)[C@@H]1O | -6.22
108 | Cc1nc2c(c(N3CCN(Cc4ccco4)CC3)n1)CCNCC2 | -4.27
109 | CCC(=O)N(c1ccc(C(=O)OC)cc1C)C(C)C | 0.814
110 | COc1ccc(OCC(=O)NS(=O)(=O)c2ccc(Br)s2)cc1 | -0.383
111 | CC(C(=O)Nc1ccc(N2CCCCC2)nc1)n1cncn1 (configuration not stated) | -31.2
112 | CCCc1noc(CS(=O)(=O)c2cccc(OC)c2)n1 | 17.4
